# Reference: ChEMBL document CHEMBL5058577, “EUbOPEN Chemogenomics Library 2 (Multiplex)” (2022)
# System: U2OS
# Experiment: Multiplex assay against U2OS
# Assay type: toxicity, cell-based
# Conditions: human
# Summary of the method: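 Live cells carried four stains from seeding: Hoechst33342, BioTracker Green Microtubule Cytoskeleton Dye, MitoTracker Red and Annexin V Alexa Fluor 680. They were imaged on a CQ1 microscope at 37°C and 5% CO2 after compound addition. Using CellPathfinder machine-learning gating, cells were split into Hoechst high-intensity objects or normal cells, normal cells into healthy, pyknosed or fragmented nuclei, and pyknosed cells into mitotic or apoptotic; tubulin, mitochondrial-mass and membrane-permeability phenotypes are per cents of healthy-nucleus cells.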
# [1] = 12 h, 1 µM, compound concentration 1 uM, replicate 1
# [2] = 12 h, 1 µM, compound concentration 1 uM, replicate 2
# [3] = 12 h, 10 µM, compound concentration 10 uM, replicate 1
# [4] = 12 h, 10 µM, compound concentration 10 uM, replicate 2
# [5] = 24 h, 1 µM, compound concentration 1 uM, replicate 1
# [6] = 24 h, 1 µM, compound concentration 1 uM, replicate 2
# [7] = 24 h, 10 µM, compound concentration 10 uM, replicate 1
# [8] = 24 h, 10 µM, compound concentration 10 uM, replicate 2
# [9] = 48 h, 1 µM, compound concentration 1 uM, replicate 1
# [10] = 48 h, 1 µM, compound concentration 1 uM, replicate 2
# [11] = 48 h, 10 µM, compound concentration 10 uM, replicate 1
# [12] = 48 h, 10 µM, compound concentration 10 uM, replicate 2
smiles,measurement,setting,value
Cc1nc2ccc(Oc3ccc(F)cc3)cc2c(=O)n1C[C@H]1CCCN(C(C)C)C1.Cl,Population Apoptotic (%),[1],83%
same,Population Fragmented Nuclei (%),[1],25%
same,Population Healthy Nuclei (%),[1],64%
same,Population Hoechst High Intensity Objects (%),[1],3%
same,Population Membrane Permeable-Phenotype (%),[1],9%
same,Population Mitochondria Different-Phenotype (%),[1],3%
same,Population Mitotic Cells (%),[1],16%
same,Population Normal (%),[1],96%
same,Population Pyknosed Nuclei (%),[1],10%
same,Population Tubulin-Different-Phenotype (%),[1],7%
same,Total Cell Count,[1],244
same,Population Apoptotic (%),[2],60%
same,Population Fragmented Nuclei (%),[2],14%
same,Population Healthy Nuclei (%),[2],81%
same,Population Hoechst High Intensity Objects (%),[2],1%
same,Population Membrane Permeable-Phenotype (%),[2],17%
same,Population Mitochondria Different-Phenotype (%),[2],7%
same,Population Mitotic Cells (%),[2],40%
same,Population Normal (%),[2],98%
same,Population Pyknosed Nuclei (%),[2],4%
same,Population Tubulin-Different-Phenotype (%),[2],9%
same,Total Cell Count,[2],125
same,Population Apoptotic (%),[3],65%
same,Population Fragmented Nuclei (%),[3],25%
same,Population Healthy Nuclei (%),[3],59%
same,Population Hoechst High Intensity Objects (%),[3],3%
same,Population Membrane Permeable-Phenotype (%),[3],58%
same,Population Mitochondria Different-Phenotype (%),[3],61%
same,Population Mitotic Cells (%),[3],35%
same,Population Normal (%),[3],96%
same,Population Pyknosed Nuclei (%),[3],15%
same,Population Tubulin-Different-Phenotype (%),[3],63%
same,Total Cell Count,[3],268
same,Population Apoptotic (%),[4],78%
same,Population Fragmented Nuclei (%),[4],24%
same,Population Healthy Nuclei (%),[4],58%
same,Population Hoechst High Intensity Objects (%),[4],4%
same,Population Membrane Permeable-Phenotype (%),[4],25%
same,Population Mitochondria Different-Phenotype (%),[4],75%
same,Population Mitotic Cells (%),[4],21%
same,Population Normal (%),[4],95%
same,Population Pyknosed Nuclei (%),[4],17%
same,Population Tubulin-Different-Phenotype (%),[4],47%
same,Total Cell Count,[4],86
same,Population Apoptotic (%),[5],78%
same,Population Fragmented Nuclei (%),[5],23%
same,Population Healthy Nuclei (%),[5],65%
same,Population Hoechst High Intensity Objects (%),[5],4%
same,Population Membrane Permeable-Phenotype (%),[5],7%
same,Population Mitochondria Different-Phenotype (%),[5],5%
same,Population Mitotic Cells (%),[5],21%
same,Population Normal (%),[5],95%
same,Population Pyknosed Nuclei (%),[5],10%
same,Population Tubulin-Different-Phenotype (%),[5],4%
same,Total Cell Count,[5],276
same,Population Apoptotic (%),[6],80%
same,Population Fragmented Nuclei (%),[6],21%
same,Population Healthy Nuclei (%),[6],71%
same,Population Hoechst High Intensity Objects (%),[6],2%
same,Population Membrane Permeable-Phenotype (%),[6],11%
same,Population Mitochondria Different-Phenotype (%),[6],9%
same,Population Mitotic Cells (%),[6],20%
same,Population Normal (%),[6],97%
same,Population Pyknosed Nuclei (%),[6],6%
same,Population Tubulin-Different-Phenotype (%),[6],8%
same,Total Cell Count,[6],146
same,Population Apoptotic (%),[7],77%
same,Population Fragmented Nuclei (%),[7],25%
same,Population Healthy Nuclei (%),[7],57%
same,Population Hoechst High Intensity Objects (%),[7],4%
same,Population Membrane Permeable-Phenotype (%),[7],37%
same,Population Mitochondria Different-Phenotype (%),[7],63%
same,Population Mitotic Cells (%),[7],22%
same,Population Normal (%),[7],95%
same,Population Pyknosed Nuclei (%),[7],16%
same,Population Tubulin-Different-Phenotype (%),[7],47%
same,Total Cell Count,[7],297
same,Population Apoptotic (%),[8],76%
same,Population Fragmented Nuclei (%),[8],22%
same,Population Healthy Nuclei (%),[8],52%
same,Population Hoechst High Intensity Objects (%),[8],6%
same,Population Membrane Permeable-Phenotype (%),[8],22%
same,Population Mitochondria Different-Phenotype (%),[8],62%
same,Population Mitotic Cells (%),[8],23%
same,Population Normal (%),[8],93%
same,Population Pyknosed Nuclei (%),[8],24%
same,Population Tubulin-Different-Phenotype (%),[8],40%
same,Total Cell Count,[8],91
same,Population Apoptotic (%),[9],84%
same,Population Fragmented Nuclei (%),[9],19%
same,Population Healthy Nuclei (%),[9],69%
same,Population Hoechst High Intensity Objects (%),[9],1%
same,Population Membrane Permeable-Phenotype (%),[9],7%
same,Population Mitochondria Different-Phenotype (%),[9],5%
same,Population Mitotic Cells (%),[9],15%
same,Population Normal (%),[9],98%
same,Population Pyknosed Nuclei (%),[9],10%
same,Population Tubulin-Different-Phenotype (%),[9],4%
same,Total Cell Count,[9],371
same,Population Apoptotic (%),[10],93%
same,Population Healthy Nuclei (%),[10],72%
same,Population Hoechst High Intensity Objects (%),[10],0%
same,Population Mitotic Cells (%),[10],6%
same,Population Normal (%),[10],99%
same,Population Pyknosed Nuclei (%),[10],7%
same,Population Tubulin-Different-Phenotype (%),[10],6%
same,Total Cell Count,[10],213
same,Population Apoptotic (%),[11],77%
same,Population Fragmented Nuclei (%),[11],29%
same,Population Healthy Nuclei (%),[11],54%
same,Population Hoechst High Intensity Objects (%),[11],5%
same,Population Membrane Permeable-Phenotype (%),[11],29%
same,Population Mitochondria Different-Phenotype (%),[11],36%
same,Population Mitotic Cells (%),[11],22%
same,Population Normal (%),[11],94%
same,Population Pyknosed Nuclei (%),[11],16%
same,Population Tubulin-Different-Phenotype (%),[11],23%
same,Total Cell Count,[11],380
same,Population Apoptotic (%),[12],88%
same,Population Healthy Nuclei (%),[12],51%
same,Population Hoechst High Intensity Objects (%),[12],8%
same,Population Membrane Permeable-Phenotype (%),[12],27%
same,Population Mitochondria Different-Phenotype (%),[12],41%
same,Population Mitotic Cells (%),[12],11%
same,Population Normal (%),[12],91%
same,Population Pyknosed Nuclei (%),[12],19%
same,Population Tubulin-Different-Phenotype (%),[12],35%
same,Total Cell Count,[12],103
